# Source: ChEMBL document CHEMBL1126267, “A novel synthesis and potent antiinflammatory activity of 4-hydroxy-2(1H)-oxo-1-phenyl-1,8-naphthyridine-3-carboxamides” (1992)
# Columns and labels:
# Assay type in all cases: functional
# Settings in all cases: route oral
# [1] = tested on: Rattus norvegicus; assay: Inhibition of Zymosan-induced rat's paw edema(ZPE) after peroral administration of 100 mg/kg dose.
# In short: (§1)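 Male Wistar rats (about 150 g) were dosed orally with compound suspended in 5% arabic gum, 1 h before a subplantar hind-paw injection of 0.1 mL saline. The irritant was 1% zymosan for 33 or 1% λ-carrageenin for 34. Paw volume was measured by plethysmograph before dosing and at 4 h (zymosan) or 3 h (carrageenin). Swelling is relative to initial volume, as mean ± SEM. % inhibition is versus the control group's mean swelling.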
# [2] = tested on: Rattus norvegicus; assay: Antiinflammatory activity on Carrageenan rat's paw edema(CPE) after peroral administration of 100 mg/kg dose with control swelling of 74.7%
# [3] = tested on: Rattus norvegicus; assay: Antiinflammatory activity on Zymosan-induced rat's paw edema(ZPE) after peroral administration of 100 mg/kg dose with control swelling of 62.0%
# In short: (§2)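 Male Wistar rats weighing about 150 g were dosed orally with compound suspended in 5% arabic gum. 1 h later, 1% zymosan in 0.1 mL saline was injected subplantarly into the hind paw. Paw volume was measured by plethysmograph before dosing and 4 h after zymosan, with edema as the volume difference. Inhibition % was derived from mean swelling versus the control group.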
# [4] = tested on: Rattus norvegicus; assay: Inhibition of carrageenan-induced rat's paw edema (CPE) after peroral administration of 100 mg/kg dose.; in short: as §1
# [5] = tested on: Rattus norvegicus; assay: Compound was tested for the inhibition of rat reversed passive Arthus pleurisy after peroral administration of 100 mg/kg dose at 3.74*10e6 no of cells with 7.4*10e6 cells of control
# In short: (§3)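 Male Wistar rats (about 250 g) under ether received 0.2 mL rabbit anti-egg-albumin antiserum intrapleurally. Thirty min later they got 15 mg EA/100 g body weight in 0.1 mL saline iv. Compounds were given orally beforehand. Rats were killed 4.5 h after induction and the thoracic cavity rinsed with 5 mL saline. Exudate volume and infiltrated cell count were read as mean ± SE. % inhibition is versus control.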
# [6] = tested on: Rattus norvegicus; assay: Compound was tested for the inhibition of rat reversed passive Arthus pleurisy after peroral administration of 100 mg/kg dose at 0.64 mL of exudate volume with 0.82 mL of control (injected intrapleurally)
# In short: (§4)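 Male Wistar rats (about 250 g) were given compound orally before the antiserum. Under ether anesthesia, 0.2 mL rabbit anti-egg albumin antiserum was injected intrapleurally. After 30 min, egg albumin (15 mg/100 g body weight in 0.1 mL saline) was given iv. Rats were killed 4.5 h later and the thoracic cavity was rinsed with 5 mL saline. Exudate volume and infiltrated cell number were measured, with inhibition % versus controls as mean ± SEM.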
# [7] = tested on: Rattus norvegicus; assay: Antiinflammatory activity on Carrageenan rat's paw edema(CPE) after peroral administration of 100 mg/kg dose with control swelling of 64.2%
# [8] = tested on: Rattus norvegicus; assay: Antiinflammatory activity on Zymosan-induced rat's paw edema(ZPE) after peroral administration of 100 mg/kg dose with control swelling of 71.7%; in short: as §2
# [9] = tested on: Rattus norvegicus; assay: Compound was tested for the inhibition of rat reversed passive Arthus pleurisy after peroral administration of 100 mg/kg dose at 0.8 mL of exudate volume with 0.84 mL of control (injected intrapleurally); in short: as §4
# [10] = tested on: Rattus norvegicus; assay: Compound was tested for the inhibition of rat reversed passive Arthus pleurisy after peroral administration of 100 mg/kg dose at 4.47*10e6 no of cells with 5.72*10e6 cells of control; in short: as §3
# [11] = tested on: Rattus norvegicus; assay: Antiinflammatory activity on Carrageenan rat's paw edema(CPE) after peroral administration of 100 mg/kg dose with control swelling of 68.1%
# [12] = tested on: Rattus norvegicus; assay: Antiinflammatory activity on Zymosan-induced rat's paw edema(ZPE) after peroral administration of 100 mg/kg dose with control swelling of 62.8%; in short: as §2
# [13] = tested on: Rattus norvegicus; assay: Compound was tested for the inhibition of rat reversed passive Arthus pleurisy after peroral administration of 100 mg/kg dose at 6.01*10e6 no of cells with 7.4*10e6 cells of control; in short: as §3
# [14] = tested on: Rattus norvegicus; assay: Compound was tested for the inhibition of rat reversed passive Arthus pleurisy after peroral administration of 100 mg/kg dose at 0.65 mL of exudate volume with 0.82 mL of control (injected intrapleurally); in short: as §3
# [15] = tested on: Rattus norvegicus; assay: Compound was tested for the inhibition of rat reversed passive Arthus pleurisy after peroral administration of 100 mg/kg dose at 3.43+/-0.11*10e6 no of cells with 3.62*10e6 cells of control; in short: as §3
# [16] = tested on: Rattus norvegicus; assay: Compound was tested for the inhibition of rat reversed passive Arthus pleurisy after peroral administration of 100 mg/kg dose at 0.62 mL of exudate volume with 0.54 mL of control (injected intrapleurally); in short: as §4
Compound,inhibition in vivo at 100 mg/kg [1] [%],Swelling [2] [%],Swelling [3] [%],inhibition in vivo at 100 mg/kg [4] [%],inhibition in vivo at 100 mg/kg [5] [%],inhibition in vivo at 100 mg/kg [6] [%],Swelling [7] [%],Swelling [8] [%],inhibition in vivo at 100 mg/kg [9] [%],inhibition in vivo at 100 mg/kg [10] [%],Swelling [11] [%],Swelling [12] [%],inhibition in vivo at 100 mg/kg [13] [%],inhibition in vivo at 100 mg/kg [14] [%],inhibition in vivo at 100 mg/kg [15] [%],inhibition in vivo at 100 mg/kg [16] [%]
CCOC(=O)c1c(O)c2cccnc2n(-c2ccccc2)c1=O,23.5,63.1,47.2,15.5,–,–,–,–,–,–,–,–,–,–,–,–
O=C(NCc1ccncc1)c1c(O)c2cccnc2n(-c2ccccc2)c1=O,10,–,–,15.4,49.5,22,54.3,64.5,–,–,–,–,–,–,–,–
COc1ccc(NC(=O)c2c(O)c3cccnc3n(-c3ccccc3)c2=O)cc1,0.3,–,–,-1.9,–,–,–,–,5.1,25.4,69.4,62.6,–,–,–,–
O=C(Nc1ccc(Cl)nc1)c1c(O)c2cccnc2n(-c2ccccc2)c1=O,9.2,–,–,-4,–,–,66.8,65.1,–,–,–,–,18.8,20.7,–,–
O=C(Nc1ccc(Cl)cc1)c1c(O)c2cccnc2n(-c2ccccc2)c1=O,11.6,–,54.8,2.5,–,–,–,–,–,–,66.4,–,–,–,18.8,-16.3
